Structures are written as SMILES. In brackets after ≈: the same amount, converted by molar mass. A value given as a limit tells only on which side of the number the result lay.

The test system of one test is Candida albicans. Kind of test: Antimicrobial activity against Candida albicans ATCC 10231 after 48 to 72 hrs by broth dilution method. Type of test: functional. The essentials:
(§1)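 For C. albicans, cells were grown 48 h at 28 °C in YPD broth (1% yeast extract, 2% peptone, 2% dextrose), centrifuged and washed twice in sterile distilled water. A. fumigatus, T. rubrum and T. mentagrophytes were grown on potato dextrose agar for 2 weeks at 28 °C. Compound stocks made in DMSO. Microtiter plates incubated 48–72 h at 28 °C. Read-out was the MIC.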

A further test relates to Staphylococcus aureus. In words: Antimicrobial activity against Staphylococcus aureus ATCC 6538p after 24 hrs by broth dilution method. Type of test: functional. The essentials:
(§2)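 Test bacteria grown overnight at 37 °C in LB broth, centrifuged and washed twice in sterile distilled water. Compound stocks made in DMSO and diluted in broth. Each microtiter well received 10 µl of broth holding about 10⁵ cfu/ml of bacteria. Plates incubated 24 h at 37 °C. Read-out was the MIC.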

The target in another test is Isocitrate lyase (Candida albicans, UniProt Q9P8Q7). Kind of test: Inhibition of Candida albicans ATCC 10231 isocitrate lyase.
For test [1], the system named is Trichophyton mentagrophytes. Kind of test: Antimicrobial activity against Trichophyton mentagrophytes IFO 40996 after 48 to 72 hrs by broth dilution method. Type of test: functional. The essentials:
as §1
On the technique in general: Broth dilution looks for growth in wells or tubes with falling amounts of substance.

The next test concerns Bacillus subtilis. Kind of test: Antimicrobial activity against Bacillus subtilis ATCC 6633 after 24 hrs by broth dilution method. Type of test: functional. The conditions noted are these: ATCC 6633, 24 h. The essentials: as §2
In a further test the test system is Micrococcus luteus. Kind of test: Antimicrobial activity against Micrococcus luteus IFO 12708 after 24 hrs by broth dilution method. It counts as functional. As to conditions: IFO 12708, 24 h. In outline:
as §2

A further test relates to Proteus vulgaris. Kind of test: Antimicrobial activity against Proteus vulgaris ATCC 3851 after 24 hrs by broth dilution method. Type of test: functional. The conditions noted are these: ATCC 3851, 24 h. The essentials:
as §2

The next test concerns Trichophyton rubrum. Kind of test: Antimicrobial activity against Trichophyton rubrum IFO 9185 after 48 to 72 hrs by broth dilution method. Type of test: functional. The essentials: as §1
The test system of another test is Salmonella typhimurium. In words: Antimicrobial activity against Salmonella Typhimurium ATCC 14028 after 24 hrs by broth dilution method. It counts as functional, Salmonella enterica subsp. enterica serovar Typhimurium. The conditions noted are these: Salmonella enterica, ATCC 14028, 24 h. The essentials:
as §2

Another test has as its system Aspergillus fumigatus. In words: Antimicrobial activity against Aspergillus fumigatus HIC 6094 after 48 to 72 hrs by broth dilution method. Type of test: functional. The essentials:
as §1

Isocitrate lyase, sequence (Q9P8Q7 whole entry): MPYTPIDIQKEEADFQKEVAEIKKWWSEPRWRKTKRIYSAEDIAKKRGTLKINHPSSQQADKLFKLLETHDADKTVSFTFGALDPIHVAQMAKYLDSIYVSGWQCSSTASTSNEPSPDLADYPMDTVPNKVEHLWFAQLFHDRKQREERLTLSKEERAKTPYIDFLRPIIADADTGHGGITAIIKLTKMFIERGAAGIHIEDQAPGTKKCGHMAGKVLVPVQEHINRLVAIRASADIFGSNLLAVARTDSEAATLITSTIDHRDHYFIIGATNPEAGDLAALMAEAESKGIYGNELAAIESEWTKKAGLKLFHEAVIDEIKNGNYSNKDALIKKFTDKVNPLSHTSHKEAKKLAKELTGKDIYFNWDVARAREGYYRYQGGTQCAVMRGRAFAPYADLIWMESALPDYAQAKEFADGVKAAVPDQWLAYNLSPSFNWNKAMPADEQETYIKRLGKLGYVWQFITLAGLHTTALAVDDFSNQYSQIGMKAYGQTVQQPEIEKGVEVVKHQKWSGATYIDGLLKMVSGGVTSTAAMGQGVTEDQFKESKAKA

On to `Oc1ccc(Oc2ccc(O)c(O)c2)cc1O`, for which the minimum inhibitory concentration (MIC) (in general, the lowest concentration that inhibits growth of the organism) in the test on Candida albicans is above 100 µg/mL; in the test on Staphylococcus aureus, 50 µg/mL (≈ 213 µM); in test [1], above 100 µg/mL; against Bacillus subtilis, above 100 µg/mL; with Micrococcus luteus, 100 µg/mL (≈ 427 µM); in the test on Proteus vulgaris it was above 100 µg/mL. Moreover, the minimal inhibitory concentration (MIC) is above 100 µg/mL against Trichophyton rubrum, 100 µg/mL (≈ 427 µM) against Salmonella typhimurium and above 100 µg/mL in the test on Aspergillus fumigatus. Also, at Isocitrate lyase, the IC50 (as a rule, the concentration that inhibits the measured activity by half) is above 100 µM.

With `Oc1ccc(Oc2cc(O)c(O)cc2Br)cc1O`, the MIC against Candida albicans is above 100 µg/mL; against Staphylococcus aureus it was 100 µg/mL (≈ 319 µM); in [1] it was above 100 µg/mL; against Bacillus subtilis it was above 100 µg/mL; with Micrococcus luteus, 100 µg/mL (≈ 319 µM); with Proteus vulgaris, above 100 µg/mL. Besides, the values for the MIC in the test with Trichophyton rubrum, in the test with Salmonella typhimurium and with Aspergillus fumigatus were above 100 µg/mL, 100 µg/mL (≈ 319 µM) and above 100 µg/mL, respectively. This molecule returned an IC50 at Isocitrate lyase of 68.2 µM.

Turning to `Oc1cc(Br)c(Oc2cc(O)c(O)cc2Br)cc1O`, the MIC is above 100 µg/mL against Candida albicans; 100 µg/mL (≈ 255 µM) in the test on Staphylococcus aureus; above 100 µg/mL in test [1]; 100 µg/mL (≈ 255 µM) in the test with Bacillus subtilis; 50 µg/mL (≈ 128 µM) with Micrococcus luteus; 100 µg/mL (≈ 255 µM) in the test with Proteus vulgaris. For the same molecule, the MIC in the test with Trichophyton rubrum is above 100 µg/mL; against Salmonella typhimurium, 100 µg/mL (≈ 255 µM); with Aspergillus fumigatus, above 100 µg/mL. On Isocitrate lyase, this molecule came in with an IC50 of 30.9 µM.

With `O=C(c1ccc(O)c(O)c1)c1ccc(O)c(O)c1`, the MIC (in the test with Candida albicans; against Staphylococcus aureus; in test [1]; in the test with Bacillus subtilis; against Micrococcus luteus; in the test on Proteus vulgaris) was above 100 µg/mL throughout. The MIC with Trichophyton rubrum, against Salmonella typhimurium and in the test on Aspergillus fumigatus was above 100 µg/mL each time. This molecule also showed an IC50 at Isocitrate lyase of 22.6 µM.

For `O=C(c1cc(O)c(O)c(Br)c1)c1cc(O)c(O)c(Br)c1`, the MIC was above 100 µg/mL against Candida albicans; above 100 µg/mL in the test on Staphylococcus aureus; above 100 µg/mL in test [1]; 100 µg/mL (≈ 248 µM) with Bacillus subtilis; 100 µg/mL (≈ 248 µM) in the test with Micrococcus luteus; above 100 µg/mL in the test with Proteus vulgaris. For the same molecule, the MIC in the test on Trichophyton rubrum, against Salmonella typhimurium and against Aspergillus fumigatus was above 100 µg/mL in each case. The IC50 against Isocitrate lyase was 8.89 µM.

With `Oc1ccc(CCc2ccc(O)c(O)c2)cc1O`, the MIC with Candida albicans is above 100 µg/mL; with Staphylococcus aureus it was 50 µg/mL (≈ 203 µM); in [1] it was 100 µg/mL (≈ 406 µM); in the test on Bacillus subtilis, 100 µg/mL (≈ 406 µM); in the test with Micrococcus luteus it was 100 µg/mL (≈ 406 µM); in the test on Proteus vulgaris it was 100 µg/mL (≈ 406 µM). Moreover, the results for the MIC against Trichophyton rubrum, in the test with Salmonella typhimurium and with Aspergillus fumigatus were above 100 µg/mL, 100 µg/mL (≈ 406 µM) and above 100 µg/mL, respectively. On Isocitrate lyase, this molecule came in with an IC50 of 58.5 µM.

As for `Oc1cc(Br)c(CCc2cc(O)c(O)cc2Br)cc1O`, the MIC with Candida albicans worked out at 50 µg/mL (≈ 124 µM); in the test on Staphylococcus aureus, 50 µg/mL (≈ 124 µM); in test [1] it was 100 µg/mL (≈ 247 µM); in the test with Bacillus subtilis, 50 µg/mL (≈ 124 µM); with Micrococcus luteus it was 50 µg/mL (≈ 124 µM); in the test on Proteus vulgaris, 50 µg/mL (≈ 124 µM). The minimal inhibitory concentration (MIC) in the test on Trichophyton rubrum, against Salmonella typhimurium and in the test with Aspergillus fumigatus was 50 µg/mL (≈ 124 µM) each time. The IC50 at Isocitrate lyase amounted to 21.2 µM.

Consider `Oc1ccc(COCc2ccc(O)c(O)c2)cc1O`, for which the MIC (in the test on Candida albicans; with Staphylococcus aureus; in test [1]; against Bacillus subtilis; in the test on Micrococcus luteus; in the test with Proteus vulgaris) was above 100 µg/mL each time. The MIC in the test on Trichophyton rubrum, in the test on Salmonella typhimurium and against Aspergillus fumigatus was above 100 µg/mL each time. The molecule also returned an IC50 against Isocitrate lyase above 381 µM.

On to `Oc1cc(Oc2cc(O)c(O)c(Br)c2Br)c(Br)c(Br)c1O`, for which the MIC in the test with Candida albicans was found to be 25 µg/mL (≈ 45.5 µM); against Staphylococcus aureus it was 50 µg/mL (≈ 90.9 µM); in [1] it was 25 µg/mL (≈ 45.5 µM); against Bacillus subtilis, 25 µg/mL (≈ 45.5 µM); against Micrococcus luteus, 50 µg/mL (≈ 90.9 µM); in the test on Proteus vulgaris, 25 µg/mL (≈ 45.5 µM). Also, the MIC was 12.5 µg/mL (≈ 22.7 µM) in the test with Trichophyton rubrum, 50 µg/mL (≈ 90.9 µM) in the test with Salmonella typhimurium and 25 µg/mL (≈ 45.5 µM) in the test with Aspergillus fumigatus. This molecule also had an IC50 against Isocitrate lyase of 11.6 µM.

In the case of `O=C(c1cc(O)c(O)c(Br)c1)c1cc(O)c(O)c(Br)c1Br`, the MIC in the test with Candida albicans is 100 µg/mL (≈ 207 µM); with Staphylococcus aureus, 100 µg/mL (≈ 207 µM); in test [1] it was above 100 µg/mL; in the test on Bacillus subtilis it was 50 µg/mL (≈ 104 µM); in the test on Micrococcus luteus, 50 µg/mL (≈ 104 µM); against Proteus vulgaris, 100 µg/mL (≈ 207 µM). Further, the MIC in the test on Trichophyton rubrum was above 100 µg/mL; with Salmonella typhimurium it was 100 µg/mL (≈ 207 µM); against Aspergillus fumigatus, above 100 µg/mL. Also, the IC50 on Isocitrate lyase was determined as 2.65 µM.

Take `Oc1cc(Br)c(CCc2cc(O)c(O)c(Br)c2Br)cc1O`: the MIC with Candida albicans was 100 µg/mL (≈ 207 µM); against Staphylococcus aureus it was 100 µg/mL (≈ 207 µM); in [1] it was above 100 µg/mL; against Bacillus subtilis, 50 µg/mL (≈ 104 µM); in the test on Micrococcus luteus, 100 µg/mL (≈ 207 µM); against Proteus vulgaris, 100 µg/mL (≈ 207 µM). Besides, the minimum inhibitory concentration (MIC) is above 100 µg/mL in the test with Trichophyton rubrum, 100 µg/mL (≈ 207 µM) in the test with Salmonella typhimurium and above 100 µg/mL in the test with Aspergillus fumigatus. Moreover, at Isocitrate lyase, the IC50 is 14.8 µM.

With `Oc1cc(Br)c(COCc2cc(O)c(O)c(Br)c2Br)cc1O`, the MIC (in the test with Candida albicans; in the test on Staphylococcus aureus; in test [1]; in the test with Bacillus subtilis; in the test with Micrococcus luteus; in the test on Proteus vulgaris) was above 100 µg/mL in each case. Besides, the minimum inhibitory concentration (MIC) in the test with Trichophyton rubrum, against Salmonella typhimurium and in the test with Aspergillus fumigatus was above 100 µg/mL in each case. The same molecule showed an IC50 on Isocitrate lyase of 15.6 µM.

For the molecule `Oc1cc(Cc2cc(O)c(O)c(Br)c2Br)c(Br)c(Br)c1O`, the MIC in the test with Candida albicans came to 1.56 µg/mL (≈ 2.85 µM); in the test with Staphylococcus aureus it was 25 µg/mL (≈ 45.6 µM); in test [1], 1.56 µg/mL (≈ 2.85 µM); against Bacillus subtilis, 25 µg/mL (≈ 45.6 µM); in the test on Micrococcus luteus, 25 µg/mL (≈ 45.6 µM); in the test with Proteus vulgaris it was 50 µg/mL (≈ 91.3 µM). In addition, the values for the MIC against Trichophyton rubrum, in the test on Salmonella typhimurium and in the test on Aspergillus fumigatus were 1.56 µg/mL (≈ 2.85 µM), 50 µg/mL (≈ 91.3 µM) and 0.78 µg/mL (≈ 1.42 µM), respectively. This molecule displayed an IC50 at Isocitrate lyase of 18.4 µM.

As to `Oc1cc(Br)c(Cc2cc(O)c(O)cc2Br)cc1O`, the MIC against Candida albicans was above 100 µg/mL; in the test with Staphylococcus aureus, 25 µg/mL (≈ 64.1 µM); in test [1], 50 µg/mL (≈ 128 µM); in the test on Bacillus subtilis, 25 µg/mL (≈ 64.1 µM); against Micrococcus luteus it was 12.5 µg/mL (≈ 32 µM); against Proteus vulgaris, 25 µg/mL (≈ 64.1 µM). The MIC in the test on Trichophyton rubrum was above 100 µg/mL; with Salmonella typhimurium, 25 µg/mL (≈ 64.1 µM); with Aspergillus fumigatus it was above 100 µg/mL. The IC50 on Isocitrate lyase came out at 46.2 µM.

As to `Oc1cc(COCc2cc(O)c(O)c(Br)c2Br)c(Br)c(Br)c1O`, the MIC (in the test with Candida albicans; with Staphylococcus aureus; in test [1]; against Bacillus subtilis; against Micrococcus luteus; against Proteus vulgaris) was above 100 µg/mL each time. In addition, the MIC against Trichophyton rubrum, in the test on Salmonella typhimurium and in the test with Aspergillus fumigatus was above 100 µg/mL each time. Further, the midpoint of inhibition on Isocitrate lyase, the IC50, lay at 28.1 µM.

Turning to `C[C@@H]1[C@H](O)[C@@H](C)/C=C/C=C/C=C/C=C/C=C/C=C/C=C/[C@H](O[C@@H]2O[C@H](C)[C@@H](O)[C@H](N)[C@@H]2O)C[C@@H]2O[C@](O)(C[C@@H](O)C[C@@H](O)[C@H](O)CC[C@@H](O)C[C@@H](O)CC(=O)O[C@H]1C)C[C@H](O)[C@H]2C(=O)O` [AMPHOTERICIN B], the MIC turned out to be 6.25 µg/mL (≈ 6.76 µM) in the test with Candida albicans, 3.12 µg/mL (≈ 3.38 µM) in test [1], 3.12 µg/mL (≈ 3.38 µM) in the test on Trichophyton rubrum and 3.12 µg/mL (≈ 3.38 µM) against Aspergillus fumigatus.

As for `CC1(C)S[C@@H]2[C@H](NC(=O)[C@H](N)c3ccccc3)C(=O)N2[C@H]1C(=O)O` [AMPICILLIN], the MIC with Staphylococcus aureus came out at 1.56 µg/mL (≈ 4.46 µM); in the test on Bacillus subtilis, 1.56 µg/mL (≈ 4.46 µM); against Micrococcus luteus, 3.12 µg/mL (≈ 8.93 µM); against Proteus vulgaris it was 3.12 µg/mL (≈ 8.93 µM); with Salmonella typhimurium it was 1.56 µg/mL (≈ 4.46 µM).

For the origin of these results see ChEMBL document CHEMBL1268941, “Bromophenols as Candida albicans isocitrate lyase inhibitors” (Bioorg Med Chem Lett, 2010).
